The list is not random: actives were taken first. Their share in the collection is about 12%.
WT yeast gro inh: growth inhibition of WT strain, primary screen, mitochondrial fusion inhibitor project, WT and mutant strains, chemical genetic. mitochondrial fusion phenotypic screen. inhibition, % at 10 µM. 190,000 tested, 2.1% active. AID 1362, 2008; in the data active = inhibition above about 58%; tested in S. cerevisiae
ABCB1 block: ABCB1 efflux pump inhibitors, primary screen, cell-based, multiplex, flow cytometry, ABCG2 counter-screen; CCRF-Adr cells, JC-1 efflux; AID 1326, 2008; inhibition, % at 6.6 µM; 190,000 tested, 0.067% active; ATP-dependent translocase ABCB1 (Homo sapiens), P08183; in the data active = inhibition above about 40%;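 note: 0% = vehicle and 100% = reference inhibitor; higher value means more JC-1 retained so stronger ABCB1 efflux block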
RAM network inh: inhibitors of the yeast RAM network, primary screen, dse1pr::URA3 reporter, 5-FOA selection; S. cerevisiae dse1pr::URA3 reporter, 5-FOA growth OD615, 2 d; analog-sensitive cbk1-as2 kinase mutant strain; inhibition, % at 50 µM; 190,000 tested, 1.8% active;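 active = inhibition above a set limit, 3 SD over mean compound inhibition, cut at about 8.4% in these data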;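 note: 0% = DMSO-only wells with no growth and 100% = 10 µM 1-NA-PP1 full growth; inhibition rescues growth on 5-FOA so higher OD means more RAM inhibition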
L major viab: Leishmania major promastigote growth inhibition, primary screen | Leishmania major promastigotes, resazurin fluorescence viability | inhibition, % at 10 µM | 200,000 tested, 9% active; in the data active = inhibition above about 50%;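 note: promastigotes grown with compound for 44 hours at 28 °C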
ABCG2 inh: ABCG2 efflux pump inhibitors, primary screen, multiplex with ABCB1, IgMXP3 cells, flow cytometry; Broad substrate specificity ATP-binding cassette transporter ABCG2 (Homo sapiens), Q9UNQ0; JC-1 efflux; inhibition, % at 6.6 µM; 190,000 tested, 0.1% active;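 active = inhibition above 80%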;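 note: 0% = DMSO and 100% = nicardipine control wells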
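Assay system – ABCG2 IgMXP3 and barcoded ABCB1 CCRF-Adr cell mix · Input – 3 million cells/mL in well · Reagent – JC-1 fluorescent substrate · Compound – single test compound dose, 6.6 µM final · Timing – 10 min exposure at 25 °C with rotation, no wash · Detection – flow cytometry of retained JC-1 fluorescence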
* hit, by the source's call; . = no result given.

SMILES	WT yeast gro inh	ABCB1 block	RAM network inh	L major viab	ABCG2 inh
O=C(c1ccc(F)cc1)N1CCN(C2CCC(c3ccccc3)CC2)CC1 (configuration not stated)	-54	1	0	92*	0
Cc1ccc(NC(=O)CSc2nc(N)c3cc4c(nc3n2)CCCC4)cc1	7	3	7	93*	31
Cc1cc(=O)[nH]c(SCC(=O)Nc2ncc(S(=O)(=O)c3ccc([N+](=O)[O-])cc3)s2)n1	3	0	2	-3	1
Cc1cccc(NS(=O)(=O)c2ccc3nc(-c4ccccc4)[nH]c3c2)c1C	-12	0	2	59*	0
Cc1csc(SCC(=O)Nc2sc3c(c2C#N)CCC3)n1	17	0	3	99*	0
O=C(COC(=O)[C@@H]1CCCN1S(=O)(=O)c1ccccc1F)Nc1ccc(OC(F)F)cc1	-7	2	3	-5	8
CCOC(=O)C1=C(C)N=c2s/c(=C/c3ccco3)c(=O)n2C1c1cccc(OC)c1 (configuration not stated)	-30	0	9.5*	23	1
O=C(CCc1nnc(Cc2ccc3c(c2)OCO3)o1)NC(c1ccccn1)C(F)(F)F (configuration not stated)	-1	0	1	-3	-1
O=C(CCN1C(=O)c2cccc3cccc(c23)C1=O)Nc1ccon1	-11	0	2	-6	4
C=CCn1c(C)cc(C(=O)COc2ccc(S(=O)(=O)N3CCCC3)cc2[N+](=O)[O-])c1C	11	3	4	86*	9
CCc1cccc(OCCN2CCCC2)c1	-5	0	0	32	-1
O=C(CN1C(=O)NC2(CCSC2)C1=O)NCc1ccccc1 (configuration not stated)	-8	0	2	-6	0
CCOc1ccc(N(C(=O)CNC(=O)c2cccs2)C(C(=O)NCC2CCCO2)c2ccc(OC)c(OC)c2)cc1 (configuration not stated)	3	1	1	-3	3
O=C(O)c1ccc(S(=O)(=O)Nc2ccc(O)c(Sc3nc4ccccc4s3)c2)cc1	5	0	9.8*	-7	-2
COc1ccc(CCN2C(=O)c3cccc4c(C(=O)N5CCCCC5)ccc(c34)C2=O)cc1OC	17	3	3	5	33
CC1CN(C(=O)COC(=O)c2nn(-c3ccccc3)c(=O)c3ccccc23)CC(C)O1 (configuration not stated)	1	2	0	-5	7
CCCc1cc(-c2nc(N)ncc2-c2csc(C)n2)c(O)cc1OC	26	0	-1	21	1
Oc1ccc(Cl)cc1-c1cc(-c2ccccc2)n[nH]1	59*	-1	5	17	-1
COCCNC(=O)CSCc1cc(C)cc(C)c1	-5	1	0	-5	4
Cc1nc2ccccc2c(=O)n1NC(=O)Cc1ccc([N+](=O)[O-])cc1	17	0	1	1	2
COc1ccc2nc(NC(=O)c3cccnc3SC)sc2c1	32	2	-3	81*	30
Cc1cc(C(=O)N/N=C/C=C/c2cccc([N+](=O)[O-])c2)n[nH]1	-9	0	1	57*	-1
CCCc1nc2ccc(NC(=O)c3cccs3)cc2c(=O)n1Cc1ccccc1Cl	8	0	5	50*	-3
Cc1ccsc1/C=N/n1c(COc2ccccc2)n[nH]c1=S	-13	-2	5	-2	-8
O=C(c1cccc(Br)c1)N1CCN(c2cnn(-c3ccccc3)c(=O)c2Cl)CC1	10	2	2	84*	9
SMILES	WT yeast gro inh	ABCB1 block	RAM network inh	L major viab	ABCG2 inh
CCN1C(=O)C2(SC(NC(C)=O)=NN2C(C)=O)c2cc(C)cc(C)c21 (configuration not stated)	18	2	0	71*	8
O=C(c1ccc(Br)cc1)N1CCCC(c2nc(-c3cccs3)no2)C1 (configuration not stated)	6	2	3	67*	3
CCOC(=O)c1cnc(SC)nc1Oc1cccc(NC(=O)c2ccc(Cl)cc2)c1	-18	3	7	0	45
O=C(N/N=C/c1ccc([N+](=O)[O-])o1)c1cc(-c2cccc(Br)c2)nc2ccccc12	36	0	7	100*	6
CCOC(=O)C1CCCN(C(=O)c2cc(Nc3ccc(OC)cc3)nc3ccccc23)C1 (configuration not stated)	10	2	3	12	6
Cc1nc(SCC(=O)N2c3ccccc3Sc3ccccc32)n[nH]1	4	0	1	5	1
O=C1COc2ccc(C(=O)c3ccccc3C(=O)NCc3ccccc3)cc2N1	-10	.	2	0	.
CC(=O)c1ccc(NC(=S)N2CCN(CCN3C(=O)c4cccc5cccc(c45)C3=O)CC2)cc1	-5	0	-1	13	-1
CC1(C(=O)OCC(=O)Nc2ccc3ccccc3c2)CC1(Cl)Cl (configuration not stated)	66*	0	5	10	8
CC(=O)OC(COc1ccccc1)Cn1cnc2cc(C)c(C)cc21 (configuration not stated)	11	0	0	6	7
O=C1/C(=C/c2cccnc2)CC/C1=C\c1cccnc1	3	1	0	82*	5
CCOC(=O)C1CCN(CC(=O)N(CC(C)C)c2c(N)n(CC(C)C)c(=O)[nH]c2=O)CC1	10	1	1	-4	2
Cc1cccc(NS(=O)(=O)c2cnc(Cl)c(Br)c2)n1	-2	0	3	-4	-2
Cc1c(Cl)cccc1NC(=O)c1ccc(-n2ccnc2)nc1	-2	0	2	-8	1
Cc1cc(NCc2ccccn2)nc2ccccc12	-4	1	1	29	5
CC(CS(=O)(=O)c1ccc2ccccc2c1)N1CCN(C2CCCCC2)CC1 (configuration not stated)	.	.	.	82*	.
CC1=C(C)/C(=N\OS(=O)(=O)c2ccc(C)cc2)C=CC1=O	85	-1	0	100*	-6
Cc1[nH]n2c(=O)cc(C(C)(C)C)nc2c1-c1ccccc1	12	0	2	99*	1
O=C(O)CCSc1nnc(SCC(=O)NCC(F)(F)F)s1	0	-1	3	63*	-17
O=[N+]([O-])c1cc([N+](=O)[O-])c(N2CCCCCC2)cc1NCCO	80*	3	1	19	31
O/N=C(/CCc1ccccc1)c1ccc2c(c1)OCCO2	11	1	-1	15	24
Cn1c(CS/C(N)=N/N=C/c2ccccc2)c(Br)c(=O)n1-c1ccccc1	13	0	0	5	1
Cn1c(=O)c2c(nc(NCCNC(=O)c3ccco3)n2Cc2ccc(Cl)cc2Cl)n(C)c1=O	7	1	3	-2	1
COC(=O)c1sccc1NC(=S)N1CCN(c2ccccc2F)CC1	-5	0	-1	-4	6
O=C1CCC(C(=O)Nc2cccc(S(=O)(=O)N3CCOCC3)c2)N1 (configuration not stated)	4	1	1	-7	1
Cc1ccc(-c2nnn(CC(=O)N(c3cnc4ccccc4c3)C(C(=O)NC3CCCC3)c3ccncc3)n2)o1 (configuration not stated)	-8	1	8.6*	5	3
Nc1cnn(Cc2ccccc2F)c1	31	1	-1	100*	1
O=C(COc1cc(Cl)c(Cl)cc1Cl)NC(=O)Nc1ccc2c(c1)OCCO2	-15	1	3	63*	6
